The species named for one data set is Mus musculus. The data set is described as follows: Toxicity against mouse E15.5 cortical neurones at 10 uM. The settings on record: in vitro. The procedure, abridged:
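E15 mouse primary cortical neurons were cultured in neurobasal/B27 and exposed to compound at 10 µM. Live cells were counted after calcein-AM staining, with hemoglobin quench and whole-well imaging. Each experiment was repeated at least six times.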

The next data set relates to Cortical neurone. In words: Inhibition of etoposide-induced death of mouse E15.5 cortical neurones. The data set is classed as functional. In short, it runs like this: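 Primary cortical neurons from E15 wild-type mouse embryos were exposed to etoposide at 1.25 and 2.5 µM, with compound alongside DMSO. Etoposide alone served as the control. Live cells were stained with calcein-AM for 45 min, quenched with hemoglobin, and whole wells were imaged and counted automatically. Survival is relative to untreated cultures set to 100%. At least six independent experiments were run, each in triplicate.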

Data set [1] addresses Cellular tumor antigen p53 (Mus musculus) (UniProt P02340). The data set is described as follows: Inhibition of p53-mediated increase in p21/WAF1 level at 300 nM. The data set is classed as functional. The settings on record: filed as antagonist. The procedure, abridged: (§1)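 Wild-type E15 mouse cortical neurons were kept 3 days in vitro in neurobasal/B27 and treated with etoposide to trigger p53 activation. Time-course and concentration-dependent experiments were run. p21/WAF1 protein was detected by western blot of total extracts made in boiling SDS/Tris buffer.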

The species named for data set [2] is Rattus norvegicus. In words: Protection against axotomy-induced RGC apoptosis in Wistar rat intravitreally injected with 6 uM. It is filed as functional. In short, it runs like this:
(§2)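 Adult male Wistar rats (300-400 g) had the optic nerve transected, and RGCs were retrogradely labeled with FluoroGold placed on the stump. Compound or vehicle (DMSO 2%), 3 µL, was injected intravitreally on days 0, 3 and 7. Eyes were taken on day 14 and retinas flat-mounted. FG-positive RGCs were counted blind in fields at three eccentricities. Groups had n = 3-6, with DMSO as baseline; results are given as mean ± sem.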

The species named for data set [3] is Rattus norvegicus. In words: Protection against axotomy-induced RGC apoptosis in Wistar rat intravitreally injected with 0.06 uM. The data set is classed as functional. The procedure, abridged:
as §2

Data set [4] concerns the target Cellular tumor antigen p53 (Mus musculus) (UniProt P02340). In words: Inhibition of p53-mediated increase in p21/WAF1 level at 30 nM. It is filed as functional. The note with it: filed as antagonist. The procedure, abridged: as §1

Active and inactive are the calls of the source. The rule behind the calls is not given here.

Chain of Cellular tumor antigen p53 (Mus musculus) (P02340 whole entry): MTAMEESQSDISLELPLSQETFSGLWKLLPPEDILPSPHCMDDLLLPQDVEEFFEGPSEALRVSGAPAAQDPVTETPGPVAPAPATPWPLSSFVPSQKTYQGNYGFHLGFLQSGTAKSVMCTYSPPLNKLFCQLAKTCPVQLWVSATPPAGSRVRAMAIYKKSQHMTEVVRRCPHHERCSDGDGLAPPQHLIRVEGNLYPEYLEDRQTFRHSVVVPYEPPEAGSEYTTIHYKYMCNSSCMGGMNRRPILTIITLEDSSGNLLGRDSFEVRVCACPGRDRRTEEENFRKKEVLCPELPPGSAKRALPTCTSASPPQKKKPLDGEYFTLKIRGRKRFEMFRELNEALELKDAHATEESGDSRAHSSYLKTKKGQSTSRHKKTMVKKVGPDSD

As for `Br.N=c1sc2c(n1CC(=O)c1ccc([N+](=O)[O-])cc1)CC1CCCCC1C2` (stereo not given), in the data set listed under Mus musculus, the Activity result is reported as “Non-toxic”. Further, the outcome with Cortical neurone was Active.
In the same order, the values of `Br.Cc1ccc(C(=O)Cn2c3c(sc2=N)CCCCC3)cc1` are “Non-toxic” and “inactive”.
In the same order, the values of `Br.COc1ccc(C(=O)Cn2c3c(sc2=N)CCCC3)cc1` are “Non-toxic” and “inactive”.
On to `Br.Cc1ccc(C(=O)Cn2c3c(sc2=N)CCCC3)cc1`, for which the Activity entry was “Antagonist” in data set [1], 131% in the data set listed under Rattus norvegicus [2] and 98% in the data set listed under Rattus norvegicus [3]. In the data set with Cortical neurone, the outcome was Active.
As for `Br.COc1ccc(C(=O)Cn2c3c(sc2=N)CC2CCCCC2C3)cc1` (stereo not given), in the data set filed under Mus musculus, the Activity result was “Non-toxic”.
As to `Br.Cc1ccc(C(=O)Cn2c3c(sc2=N)CC2CCCCC2C3)cc1` (stereo not given), in the data set filed under Mus musculus, the Activity entry was “Non-toxic”. The outcome with Cortical neurone was inactive.
For `O=[N+]([O-])c1ccc(-c2cn3c4c(sc3n2)CCCC4)cc1`, the Activity entry in the data set listed under Mus musculus was “Non-toxic”; in data set [4] it was “Antagonist”. For the same molecule, the EC50 in the data set on Cortical neurone (read-out: ED50 (the source's name)) was found to be 30 nM. Besides, the outcome in the data set filed under Rattus norvegicus [2] and in the data set filed under Rattus norvegicus [3] (in the assay text read “6 uM” for “0.06 uM”) was inactive.
Regarding `Br.N=c1sc2c(n1CC(=O)c1ccc([N+](=O)[O-])cc1)CCCC2`, the Activity result in the data set filed under Mus musculus was “Non-toxic”; in data set [1] it was “Antagonist”; in the data set filed under Rattus norvegicus [3], 150%. For the same molecule, in the data set with Cortical neurone, the outcome was Active.
Turning to `Br.N=c1sc2c(n1C/C(=N/O)c1ccc([N+](=O)[O-])cc1)CCCC2`, in the data set listed under Mus musculus, the Activity result is “Non-toxic”. Also, the result in the data set with Cortical neurone was inactive.
Regarding `O=[N+]([O-])c1ccc(-c2cn3c4c(sc3n2)CC2CCCCC2C4)cc1` (stereo not given), the Activity entry in the data set listed under Mus musculus is given as “Non-toxic”.

Values taken from ChEMBL document CHEMBL1148645, “Imino-tetrahydro-benzothiazole derivatives as p53 inhibitors: discovery of a highly potent in vivo inhibitor and its action mechanism” (J Med Chem, 2006).
